# The source made the active and inactive calls. The calls are words filed in the database; no cut-off is given here.
# Columns and labels:
# HUVEC = experiment: Cytotoxicity against HUVEC assessed as inhibition of metabolic activity after 48 hrs by MTT assay; assay type: ADME, cell-based; conditions: Homo sapiens
# Procedure, shortened: (§1)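 Exponentially growing cells seeded in 96-well plates and grown 24 h. Compounds in DMSO, diluted in medium (final DMSO <0.1%), added at 10^-7 to 10^-3 M for 48 h. MTT (5 mg/mL in PBS) then added for 2 h. Formazan dissolved in DMSO and read at 560 nm against untreated cells. IC50 taken from concentration–response curves; mean ± SD of ≥3 experiments.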
# MCF-10A = experiment: Cytotoxicity against human MCF10A cells assessed as inhibition of metabolic activity after 48 hrs by MTT assay; assay type: ADME, cell-based; procedure, shortened: as §1
# HL-60 [1] = experiment: Cytotoxicity against human HL60 cells assessed as inhibition of metabolic activity after 48 hrs by MTT assay; assay type: functional, cell-based; conditions: HL-60, 48 h; procedure, shortened: as §1
# NALM-6 = experiment: Cytotoxicity against human NALM6 cells assessed as inhibition of metabolic activity after 48 hrs by MTT assay; assay type: functional, cell-based; conditions: NALM-6, 48 h; procedure, shortened: as §1
# MCF7 [2] = experiment: Cytotoxicity against human MCF7 cells assessed as inhibition of metabolic activity after 48 hrs by MTT assay; assay type: functional, cell-based; conditions: MCF7, 48 h; procedure, shortened: as §1
# [3] = Selectivity index, ratio of IC50 for human MCF10A cells to IC50 for human MCF7 cells; assay type: toxicity; conditions: MCF10A cells versus MCF7 cells, read-out: Ratio IC50
# HL-60 [4] = experiment: Induction of ROS generation in human HL60 cells at 200 uM after 1 hr by Cellrox Green staining based flow cytometry; assay type: functional, cell-based
# Procedure, shortened: (§2)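 Positive-control ROS measurement in HL-60 and MCF-7 cells: menadione 200 µM for 1 h. Cells then stained with 5 µM CellROX Green for 30 min at 37 °C and analysed by flow cytometry. 3–4 independent experiments in triplicate, mean ± SEM.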
# MCF7 [5] = experiment: Induction of ROS generation in human MCF7 cells at 200 uM after 1 hr by Cellrox Green staining based flow cytometry; assay type: functional, cell-based; procedure, shortened: as §2
# HL-60 [6] = experiment: Induction of apoptosis in human HL60 cells assessed as early apoptotic cells at 7.27 +/- 0.08 uM after 24 hrs by Annexin V-APC/propidium iodide staining based flow cytometry (reference value: 3.4%); assay type: functional
# HL-60 [7] = experiment: Inhibition of cell proliferation in human HL60 cells assessed as reduction in BrdU incorporation at 7.27 +/- 0.08 uM after 24 hrs by DAPI staining based flow cytometry relative to control; assay type: functional
# MCF7 [8] = experiment: Induction of apoptosis in human MCF7 cells assessed as increase in cleaved PARP positive cells at 3.4 +/- 0.15 uM after 24 hrs by DAPI staining based flow cytometry relative to control; assay type: functional, cell-based
# MCF7 [9] = experiment: Induction of apoptosis in human MCF7 cells assessed as late apoptotic cells at 3.4 +/- 0.15 uM after 24 hrs by Annexin V-APC/propidium iodide staining based flow cytometry (reference value: 6.1%); assay type: functional
# MCF7 [10] = experiment: Induction of DNA damage in human MCF7 cells assessed as increase in H2AX phosphorylation at S139 residue at 3.4 +/- 0.15 uM after 24 hrs by DAPI staining based flow cytometry relative to control; assay type: functional
# MCF7 [11] = experiment: Cell cycle arrest in human MCF7 cells assessed as accumulation at G0/G1 phase at 3.4 +/- 0.15 uM after 24 hrs by DAPI staining based flow cytometry (reference value: 55%); assay type: functional
# HL-60 [12] = experiment: Cell cycle arrest in human HL60 cells assessed as accumulation at subG0/G1 phase at 7.27 +/- 0.08 uM after 24 hrs by DAPI staining based flow cytometry (reference value: 3.1%); assay type: functional
# MCF7 [13] = experiment: Inhibition of cell proliferation in human MCF7 cells assessed as reduction in BrdU incorporation at 3.4 +/- 0.15 uM after 24 hrs by DAPI staining based flow cytometry relative to control; assay type: functional
# MCF7 [14] = experiment: Induction of apoptosis in human MCF7 cells assessed as viable cells at 3.4 +/- 0.15 uM after 24 hrs by Annexin V-APC/propidium iodide staining based flow cytometry (reference value: 86.1%); assay type: functional
# HL-60 [15] = experiment: Cytotoxicity against human HL60 cells assessed as inhibition of metabolic activity after 24 hrs by MTT assay; assay type: functional, cell-based; conditions: HL-60, 24 h
# Procedure, shortened: (§3)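 MTT assay on HL-60 or MCF-7 cells seeded and grown 24 h, then treated 24 h over 10^-7 to 10^-3 M (final DMSO <0.1%). MTT (5 mg/mL in PBS) added for 2 h. Formazan dissolved in DMSO and read at 560 nm against untreated cells. IC50 derived from concentration–response curves of ≥3 experiments.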
# MCF7 [16] = experiment: Cell cycle arrest in human MCF7 cells assessed as accumulation at S phase at 3.4 +/- 0.15 uM after 24 hrs by DAPI staining based flow cytometry (reference value: 22%); assay type: functional
# HL-60 [17] = experiment: Induction of transmembrane potential depolarization in human HL60 cells at 7.27 +/- 0.08 uM after 24 hrs by JC-10 staining based flow cytometry (reference value: 15.9%); assay type: functional
# HL-60 [18] = experiment: Induction of ROS generation in human HL60 cells at 7.27 +/- 0.08 uM after 24 hrs by Cellrox Green staining based flow cytometry relative to control; assay type: functional
# MCF7 [19] = experiment: Induction of ROS generation in human MCF7 cells at 3.4 +/- 0.15 uM after 24 hrs by Cellrox Green staining based flow cytometry relative to control; assay type: functional
# HL-60 [20] = experiment: Induction of apoptosis in human HL60 cells assessed as necrotic cells at 7.27 +/- 0.08 uM after 24 hrs by Annexin V-APC/propidium iodide staining based flow cytometry (reference value: 0.1%); assay type: functional
# HL-60 [21] = experiment: Induction of DNA damage in human HL60 cells assessed as increase in H2AX phosphorylation at S139 residue at 7.27 +/- 0.08 uM after 24 hrs by DAPI staining based flow cytometry relative to control; assay type: functional
# MCF7 [22] = experiment: Cell cycle arrest in human MCF7 cells assessed as accumulation at G2/M phase at 3.4 +/- 0.15 uM after 24 hrs by DAPI staining based flow cytometry (reference value: 23%); assay type: functional
# HL-60 [23] = experiment: Cell cycle arrest in human HL60 cells assessed as accumulation at S phase at 7.27 +/- 0.08 uM after 24 hrs by DAPI staining based flow cytometry (reference value: 26.1%); assay type: functional
# MCF7 [24] = experiment: Cytotoxicity against human MCF7 cells assessed as inhibition of metabolic activity after 24 hrs by MTT assay; assay type: functional, cell-based; conditions: MCF7, 24 h; procedure, shortened: as §3
# HL-60 [25] = experiment: Induction of apoptosis in human HL60 cells assessed as late apoptotic cells at 7.27 +/- 0.08 uM after 24 hrs by Annexin V-APC/propidium iodide staining based flow cytometry (reference value: 2.7%); assay type: functional
# HL-60 [26] = experiment: Induction of apoptosis in human HL60 cells assessed as increase in cleaved PARP positive cells at 7.27 +/- 0.08 uM after 24 hrs by DAPI staining based flow cytometry (reference value: 1.2 +/- 0.2%); assay type: functional
# MCF7 [27] = experiment: Induction of transmembrane potential depolarization in human MCF7 cells at 3.4 +/- 0.15 uM after 24 hrs by JC-10 staining based flow cytometry (reference value: 18.2%); assay type: functional
# HL-60 [28] = experiment: Cell cycle arrest in human HL60 cells assessed as accumulation at G2/M phase at 7.27 +/- 0.08 uM after 24 hrs by DAPI staining based flow cytometry (reference value: 31.2%); assay type: functional
# MCF7 [29] = experiment: Induction of apoptosis in human MCF7 cells assessed as necrotic cells at 3.4 +/- 0.15 uM after 24 hrs by Annexin V-APC/propidium iodide staining based flow cytometry (reference value: 1.9%); assay type: functional
# HL-60 [30] = experiment: Cell cycle arrest in human HL60 cells assessed as accumulation at G0/G1 phase at 7.27 +/- 0.08 uM after 24 hrs by DAPI staining based flow cytometry (reference value: 39.5%); assay type: functional
# MCF7 [31] = experiment: Induction of apoptosis in human MCF7 cells assessed as early apoptotic cells at 3.4 +/- 0.15 uM after 24 hrs by Annexin V-APC/propidium iodide staining based flow cytometry (reference value: 5.9%); assay type: functional
structure (smiles),measurement,setting,value
COc1cccc2c1C(=O)c1c(O)c3c(c(O)c1C2=O)C[C@@](O)(C(=O)CO)C[C@@H]3O[C@H]1C[C@H](N)[C@H](O)[C@H](C)O1 [DOXORUBICIN],IC50,HUVEC,1.4 µM
same,IC50,MCF-10A,1.2 µM
same,IC50,HL-60 [1],0.11 µM
CCOP(=O)(OCC)c1c2c(n(C3CC3)c1O)C(=O)c1ccccc1C2=O,IC50,NALM-6,51.3 µM
same,IC50,MCF7 [2],102 µM
same,IC50,HL-60 [1],65 µM
CCOP(=O)(OCC)c1c(-c2ccc(Cl)cc2Cl)oc2c1C(=O)c1ccccc1C2=O,selectivity ratio,[3],4
same,IC50,NALM-6,4.82 µM
same,IC50,HUVEC,4.06 µM
same,IC50,MCF-10A,11.3 µM
same,IC50,MCF7 [2],2.9 µM
same,IC50,HL-60 [1],5.44 µM
CCOP(=O)(OCC)c1c(C)oc2c1C(=O)c1ccccc1C2=O,IC50,NALM-6,5.85 µM
same,IC50,MCF7 [2],5.7 µM
same,IC50,HL-60 [1],8.13 µM
CC1=CC(=O)c2ccccc2C1=O,Activity,HL-60 [4],Active
same,Activity,MCF7 [5],Active
CCOP(=O)(OCC)c1c(-c2cc(F)c(Cl)nc2Cl)oc2c1C(=O)c1ccccc1C2=O,selectivity ratio,[3],4
same,IC50,NALM-6,5.32 µM
same,IC50,HUVEC,4.85 µM
same,IC50,MCF-10A,9.79 µM
same,IC50,MCF7 [2],2.85 µM
same,IC50,HL-60 [1],5.94 µM
CCCCCCn1c(O)c(P(=O)(OCC)OCC)c2c1C(=O)c1ccccc1C2=O,IC50,NALM-6,44.3 µM
same,IC50,MCF7 [2],19.5 µM
same,IC50,HL-60 [1],30.7 µM
CCOP(=O)(O)c1c(-c2ccccc2Cl)oc2c1C(=O)c1ccccc1C2=O,IC50,NALM-6,479 µM
same,IC50,MCF7 [2],150 µM
same,IC50,HL-60 [1],487 µM
CCOP(=O)(OCC)c1c2c(n(Cc3ccccc3Cl)c1O)C(=O)c1ccccc1C2=O,IC50,NALM-6,60.1 µM
same,IC50,MCF7 [2],65 µM
same,IC50,HL-60 [1],42.4 µM
CCCn1c(O)c(P(=O)(OCC)OCC)c2c1C(=O)c1ccccc1C2=O,IC50,NALM-6,60 µM
same,IC50,MCF7 [2],43.9 µM
same,IC50,HL-60 [1],56.2 µM
CCOP(=O)(OCC)c1c2c(n(C)c1O)C(=O)c1ccccc1C2=O,IC50,NALM-6,61.7 µM
same,IC50,MCF7 [2],50 µM
same,IC50,HL-60 [1],59.7 µM
CCOP(=O)(OCC)c1c(-c2ccccc2)oc2c1C(=O)c1ccccc1C2=O,IC50,NALM-6,6.06 µM
same,IC50,MCF7 [2],2.4 µM
same,IC50,HL-60 [1],6.01 µM
CCOP(=O)(OCC)c1c(-c2ccccc2Cl)oc2c1C(=O)c1ccccc1C2=O,selectivity ratio,[3],4
same,Activity,HL-60 [6],4.8%
same,IC50,NALM-6,5.07 µM
same,inhibition (INH),HL-60 [7],91%
same,Activity,MCF7 [8],inactive
same,Activity,MCF7 [9],19%
same,Activity,MCF7 [10],11.03%
same,IC50,HUVEC,3.73 µM
same,Activity,MCF7 [11],62%
same,Activity,HL-60 [12],8.2%
same,IC50,MCF-10A,10 µM
same,inhibition (INH),MCF7 [13],34%
same,Activity,MCF7 [14],72.4%
same,IC50,HL-60 [15],7.27 µM
same,Activity,MCF7 [16],22.4%
same,Activity,HL-60 [17],44%
same,IC50,MCF7 [2],2.34 µM
same,fold change (FC),HL-60 [18],10
same,fold change (FC),MCF7 [19],10
same,Activity,HL-60 [20],2.7%
same,Activity,HL-60 [21],40.7%
same,Activity,MCF7 [22],16.4%
same,Activity,HL-60 [23],36.1%
same,IC50,MCF7 [24],3.4 µM
same,Activity,HL-60 [25],27.8%
same,Activity,HL-60 [26],<=82.8%
same,Activity,MCF7 [27],50 - 50.1%
same,Activity,HL-60 [28],26.1%
same,Activity,MCF7 [29],5.6%
same,IC50,HL-60 [1],6.35 µM
same,Activity,HL-60 [30],33.5%
same,Activity,MCF7 [31],3%
CCOP(=O)(OCC)c1c(-c2cccnc2Cl)oc2c1C(=O)c1ccccc1C2=O,IC50,NALM-6,6.65 µM
same,IC50,MCF7 [2],2.55 µM
same,IC50,HL-60 [1],8.66 µM
